Assay results of several laboratories.
Each line is one published result; the experiments were not run side by side.
Organism: Pseudomonas aeruginosa
Effect on: microbial growth

CCn1cc(C(=O)O)c(=O)c2cc(F)c(N3CCNCC3)cc21 — MIC (broth dilution; ATCC9027): 2 µM
CC(C)Oc1c(NC(=O)c2ccc(NC(=O)[C@H](CC(N)=O)NC(=O)c3ccc(NC(=O)c4ccc(C#N)cc4)cc3)cc2)ccc(C(=O)Nc2ccc(C(=O)O)cc2)c1O — MIC (PA14): 2 µg/mL
COc1c(C)c(OS(=O)(=O)c2ccc3ccccc3c2)c(C)c(O)c1C(=O)/C=C/c1ccccc1 — MIC (broth dilution; ATCC27853): 5000 µg/mL
CCCCCCC/C=C/C(=O)N1C(=O)/C(=C(\O)c2ccccc2)C(=O)C1CC(C)C (centres unmarked) — MIC (PA01): > 200 µg/mL
CN(C)C1CN(Cc2ccc3cc4c(c(O)c3c2)C(=O)C2=C(O)[C@]3(O)C(=O)C(C(N)=O)=C(O)[C@@H](N(C)C)[C@@H]3C[C@@H]2C4)C1 — MIC (broth dilution; ATCC27853): 32 µg/mL
O=c1[nH]cc(F)c(=O)[nH]1 — MIC (broth dilution; 24 h): 4 µg/mL
Cc1ccc(C)n1-c1ccc(-c2nnc(-c3ccc(Br)cc3)[nH]2)cc1 — MIC (broth dilution; ATCC10145; 18 h): 125 µg/mL
CCCCCCC/C=C/C(=O)N1C(=O)/C(=C(\O)c2ccc(F)cc2)C(=O)C1CC(C)C (centres unmarked) — MIC (PA01): > 200 µg/mL
CN(C)c1ccc(-c2ccc3cc4c(c(O)c3c2)C(=O)C2=C(O)[C@]3(O)C(=O)C(C(N)=O)=C(O)[C@@H](N(C)C)[C@@H]3C[C@@H]2C4)cc1 — MIC (broth dilution; ATCC27853): 32 µg/mL
O=C(O)c1cn(C2CC2)c2cc(N3CCNCC3)c(F)cc2c1=O — MIC (broth dilution; ATCC27853): 16 µg/mL
O=c1c(O)c(-c2ccc(O)c(O)c2)oc2cc(O)cc(O)c12 — MIC (broth dilution; PAO1): 256 µg/mL
CC1(C)S[C@@H]2[C@H](NC(=O)[C@H](N)c3ccccc3)C(=O)N2[C@H]1C(=O)O — MIC: > 200 µg/mL
CC1=NN(CNc2ccc(C(=O)O)cc2)C(=O)C1=NNn1c(-c2ccccc2)nc2ccccc2c1=O — MIC (broth dilution; 24 h): 50.5 µM
CN(C)[C@@H]1C(O)=C(C(N)=O)C(=O)[C@@]2(O)C(O)=C3C(=O)c4c(O)c(N)nc(F)c4C[C@H]3C[C@@H]12.Cl.Cl — MIC (broth dilution; ATCC27853): 4 µg/mL
O=C1C[C@@H](c2ccc(O)cc2)Oc2cc(O)cc(O)c21 — MIC (broth dilution; PAO1): 128 µg/mL
CC(C)Oc1c(-n2cc(-c3ccc(NC(=O)C(CC(N)=O)NC(=O)c4ccc(NC(=O)c5ccc(C#N)cc5)cc4)cc3)nn2)ccc(C(=O)Nc2ccc(C(=O)O)cc2)c1O (centres unmarked) — MIC (PA14): 8 µg/mL
Cn1c(SCc2ccc(Cl)cc2)nnc1-c1cncc(C#Cc2ccccc2)c1 — MIC: ≥ 20 µg/mL
Clc1ccccc1NCc1ccc(Oc2ccccn2)cc1 — MIC: > 25 µg/mL
CN[C@H](CC(C)C)C(=O)N[C@H]1C(=O)N[C@@H](CC(N)=O)C(=O)N[C@H]2C(=O)N[C@H]3C(=O)N[C@H](C(=O)N[C@H](C(=O)O)c4cc(O)cc(O)c4-c4cc3ccc4O)[C@H](O)c3ccc(c(Cl)c3)Oc3cc2cc(c3O[C@@H]2O[C@H](CO)[C@@H](O)[C@H](O)[C@H]2O[C@H]2C[C@](C)(N)[C@H](O)[C@H](C)O2)Oc2ccc(cc2Cl)[C@H]1O — MIC (broth dilution; ATCC27853; 18 h): > 32 µg/mL
NC1CCCCc2c1[nH]c1ccc(Cl)c(Cl)c21 (centres unmarked) — MIC (broth dilution; PAO1; 18 h): 256 µg/mL
COc1ccc(NCc2ccc(Oc3ccccn3)cc2)cc1 — MIC: > 25 µg/mL
C/C(O)=C1\C(=O)C(CC(C)C)N(C(=O)CCCCCc2ccccc2)C1=O (centres unmarked) — MIC (PA01): > 200 µg/mL
CNc1nc(Cl)c2c(c1O)C(=O)C1=C(O)[C@]3(O)C(=O)C(C(N)=O)=C(O)[C@@H](N(C)C)[C@@H]3C[C@@H]1C2.Cl.Cl.Cl — MIC (broth dilution; ATCC27853): 8 µg/mL
CCCCCCC#Cc1cncc(-c2nnc(SCc3ccc([N+](=O)[O-])o3)n2C2CC2)c1 — MIC: ≥ 20 µg/mL
COc1c(C)c(O)c(C)c(O)c1C(=O)/C=C/c1ccccc1 — MIC (broth dilution; ATCC27853): 1250 µg/mL
CC(=O)NC1CN(Cc2ccc3cc4c(c(O)c3c2)C(=O)C2=C(O)[C@]3(O)C(=O)C(C(N)=O)=C(O)[C@@H](N(C)C)[C@@H]3C[C@@H]2C4)C1 — MIC (broth dilution; ATCC27853): 32 µg/mL
O=C(CCc1ccc(O)c(O)c1)NCCCCCCCC[P+](c1ccccc1)(c1ccccc1)c1ccccc1.[Br-] — MIC (broth dilution; ATCC27853; 18 h): > 32 µg/mL
O=C(O)c1cn(C2CC2)c2cc(N3CCNCC3)c(F)cc2c1=O — MIC (broth dilution; ATCC10145; 18 h): > 5 µg/mL
CCCCCCC/C=C/C(=O)N1C(=O)/C(=C(/C)O)C(=O)C1CCC(=O)O (centres unmarked) — MIC (PA01): > 200 µg/mL
C[C@H]1[C@H](NC(=O)/C(=N\OC(C)(C)C(=O)O)c2csc(N)n2)C(=O)N1S(=O)(=O)O — MIC (agar dilution; ATCC27): 4 µg/mL
CC(C)CNc1nc(Cl)c2c(c1O)C(=O)C1=C(O)[C@]3(O)C(=O)C(C(N)=O)=C(O)[C@@H](N(C)C)[C@@H]3C[C@@H]1C2.Cl.Cl.Cl — MIC (broth dilution; ATCC27853): > 32 µg/mL
CC1(C)SC2C(NC(=O)C(NC(=O)C3=C(O)C(Cc4ccsc4)NC3=O)c3ccccc3)C(=O)N2C1C(=O)O (centres unmarked) — MIC: 25 µg/mL
Cc1ccc(C)n1-c1ccc(-c2nnc(-c3ccccc3[N+](=O)[O-])[nH]2)cc1 — MIC (broth dilution; ATCC10145; 18 h): 250 µg/mL
CC(C)Oc1c(NC(=O)c2ccc(NC(=O)[C@H](CC(N)=O)NC(=O)c3ccc(NC(=O)c4ccc(C#N)cc4)cc3)cc2)ccc(C(=O)NC2CCNCC2)c1O — MIC (PA14): > 64 µg/mL
CN(C)[C@@H]1C(O)=C(C(N)=O)C(=O)[C@@]2(O)C(O)=C3C(=O)c4c(O)cncc4C[C@H]3C[C@@H]12.Cl.Cl — MIC (broth dilution; ATCC27853): 8 µg/mL
COc1c(C)c(OC(C)=O)c(C)c(OC(C)=O)c1C(=O)/C=C/c1ccccc1 — MIC (broth dilution; ATCC27853): 5000 µg/mL
COc1c2c(c(O)c3cc(CN(C)C)ccc13)C(=O)C1=C(O)[C@]3(O)C(=O)C(C(N)=O)=C(O)[C@@H](N(C)C)[C@@H]3C[C@@H]1C2 — MIC (broth dilution; ATCC27853): 16 µg/mL
CC(C)Oc1c(NC(=O)c2ccc(NC(=O)[C@H](CC(N)=O)NC(=O)c3ccc(NC(=O)c4cc(=O)c(O)c[nH]4)cc3)cc2)ccc(C(=O)Nc2ccc(C(=O)O)cc2)c1O — MIC (PA14): > 64 µg/mL
C[C@H]1COc2c(N3CCN(C)CC3)c(F)cc3c(=O)c(C(=O)O)cn1c23 — MIC (broth dilution): 138 µM
O=[N+]([O-])c1ccc(-c2nc3cc(Cl)ccc3[nH]2)o1 — MIC (broth dilution; ATCC27853): > 64 µg/mL
CC(C)Oc1c(NC(=O)c2ccc(NC(=O)[C@H](CC(N)=O)NC(=O)c3ccc(NC(=O)c4ccc(C#N)cc4)cc3)cc2)ccc(C(=O)Nc2cc(C(=O)O)n(C)c2)c1O — MIC (PA14): > 64 µg/mL
NC[C@H]1O[C@H](O[C@H]2[C@H](O)[C@@H](O[C@H]3O[C@H](CO)[C@@H](O)[C@H](N)[C@H]3O)[C@H](N)C[C@@H]2N)[C@H](N)C[C@@H]1O — MIC (broth dilution): 13 µM
CC(C)Oc1c(NC(=O)c2ccc(NC(=O)[C@H](CC(N)=O)NC(=O)c3ccc(NC(=O)Cc4ccc(C#N)cc4)cc3)cc2)ccc(C(=O)Nc2ccc(C(=O)O)cc2)c1O — MIC (PA14): > 64 µg/mL
Fc1ccccc1NCc1ccc(Oc2ccccn2)cc1 — MIC: > 25 µg/mL
CN(C)[C@@H]1C(O)=C(C(N)=O)C(=O)[C@@]2(O)C(O)=C3C(=O)c4c(cnc(-c5ccccc5)c4O)C[C@H]3C[C@@H]12.Cl.Cl — MIC (broth dilution; ATCC27853): > 32 µg/mL
CC(C)Oc1c(NC(=O)c2ccc(NC(=O)[C@H](CC(N)=O)NC(=O)c3ccc(NC(=O)c4ccc(N)cc4)cc3)cc2)ccc(C(=O)Nc2ccc(C(=O)O)cc2)c1O — MIC (PA14): > 64 µg/mL
Cc1ccc2nc(-c3ccc([N+](=O)[O-])cc3)n(Cc3ccccc3Cl)c2c1 — MIC (broth dilution; ATCC27853): 256 µg/mL
Cc1cc(C(=O)Nc2ccc(C(=O)N[C@@H](CC(N)=O)C(=O)Nc3ccc(C(=O)Nc4ccc(C(=O)Nc5ccc(C(=O)O)cc5)c(O)c4OC(C)C)cc3)cc2)ccc1C#N — MIC (PA14): 4 µg/mL
CC1(C)SC2C(NC(=O)C(NC(=O)C3=C(O)C(Cc4ccccc4)NC3=O)c3ccccc3)C(=O)N2C1C(=O)O (centres unmarked) — MIC: 6.25 µg/mL
CC1=NN(CNc2ccc(Cl)cc2)C(=O)C1=NNn1c(-c2ccccc2)nc2ccccc2c1=O — MIC (broth dilution; 24 h): 51.5 µM
